Measured values from ChEMBL document CHEMBL4033712, “Synthesis and biological evaluation of new C-12(α/β)-(N-) sulfamoyl-phenylamino-14-deoxy-andrographolide derivatives as potent anti-cancer agents” (Bioorg Med Chem Lett, 2017).

Tests used:
Type in all cases: functional
CCRF-CEM = assay: Growth inhibition of human CCRF-CEM cells incubated for 48 hrs by sulforhodamine B assay; conditions: for CC50: read-out: LC50 (the source's name)
Procedure, shortened: (§1)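 NCI-60 five-dose screen at 0.01, 0.1, 1, 10 and 100 µM, 48 h incubation, sulforhodamine B end point. GI50 (50% decrease in net growth), TGI (total growth inhibition) and LC50 (net 50% loss of initial cells) taken from log concentration versus % growth inhibition curves.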

MOLT-4 = assay: Growth inhibition of human MOLT4 cells incubated for 48 hrs by sulforhodamine B assay; conditions: MOLT-4, 48 h; for CC50: read-out: LC50 (the source's name); procedure, shortened: as §1
RPMI-8226 = assay: Growth inhibition of human RPMI8226 cells incubated for 48 hrs by sulforhodamine B assay; conditions: RPMI-8226, 48 h; for CC50: read-out: LC50 (the source's name)
Procedure, shortened: (§2)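 NCI 60 human tumour cell line panel, five-dose study at 0.01, 0.1, 1, 10 and 100 µM, 48 h incubation. Sulforhodamine B protein-binding dye end point. GI50 (50% decrease in net cell growth), TGI (total growth inhibition) and LC50 (net 50% loss of initial cells) read from log concentration versus % growth inhibition curves.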

SR = assay: Growth inhibition of human SR cells incubated for 48 hrs by sulforhodamine B assay; conditions: for CC50: read-out: LC50 (the source's name); procedure, shortened: as §2
HOP-62 = assay: Growth inhibition of human HOP62 cells incubated for 48 hrs by sulforhodamine B assay; conditions: HOP-62, 48 h; for CC50: read-out: LC50 (the source's name); procedure, shortened: as §1
NCI-H226 = assay: Growth inhibition of human NCI-H226 cells incubated for 48 hrs by sulforhodamine B assay; conditions: NCI-H226, 48 h; procedure, shortened: as §1
NCI-H23 = assay: Growth inhibition of human NCI-H23 cells incubated for 48 hrs by sulforhodamine B assay; conditions: NCI-H23, 48 h; for CC50: read-out: LC50 (the source's name); procedure, shortened: as §1
NCI-H460 = assay: Growth inhibition of human NCI-H460 cells incubated for 48 hrs by sulforhodamine B assay; conditions: NCI-H460, 48 h; for CC50: read-out: LC50 (the source's name); procedure, shortened: as §1
HT-29 = assay: Growth inhibition of human HT-29 cells incubated for 48 hrs by sulforhodamine B assay; conditions: HT-29, 48 h; procedure, shortened: as §1
SW-620 = assay: Growth inhibition of human SW620 cells incubated for 48 hrs by sulforhodamine B assay; conditions: SW-620, 48 h; for CC50: read-out: LC50 (the source's name); procedure, shortened: as §2
SF-268 = assay: Growth inhibition of human SF268 cells incubated for 48 hrs by sulforhodamine B assay; conditions: SF-268, 48 h; for CC50: read-out: LC50 (the source's name); procedure, shortened: as §2
SNB-75 = assay: Growth inhibition of human SNB75 cells incubated for 48 hrs by sulforhodamine B assay; conditions: SNB-75, 48 h; for CC50: read-out: LC50 (the source's name); procedure, shortened: as §2
U-251 = assay: Growth inhibition of human U251 cells incubated for 48 hrs by sulforhodamine B assay; conditions: U-251, 48 h; for CC50: read-out: LC50 (the source's name); procedure, shortened: as §2
LOX IMVI = assay: Growth inhibition of human LOXIMVI cells incubated for 48 hrs by sulforhodamine B assay; conditions: for CC50: read-out: LC50 (the source's name); procedure, shortened: as §1
UACC-257 = assay: Growth inhibition of human UACC257 cells incubated for 48 hrs by sulforhodamine B assay; conditions: UACC-257, 48 h; for CC50: read-out: LC50 (the source's name); procedure, shortened: as §2
UACC-62 = assay: Growth inhibition of human UACC62 cells incubated for 48 hrs by sulforhodamine B assay; conditions: UACC-62, 48 h; for CC50: read-out: LC50 (the source's name); procedure, shortened: as §2
IGROV-1 = assay: Growth inhibition of human IGROV1 cells incubated for 48 hrs by sulforhodamine B assay; conditions: IGROV-1, 48 h; for CC50: read-out: LC50 (the source's name); procedure, shortened: as §1
OVCAR-4 = assay: Growth inhibition of human OVCAR4 cells incubated for 48 hrs by sulforhodamine B assay; conditions: OVCAR-4, 48 h; procedure, shortened: as §1
OVCAR-5 = assay: Growth inhibition of human OVCAR5 cells incubated for 48 hrs by sulforhodamine B assay; conditions: OVCAR-5, 48 h; procedure, shortened: as §1
A498 = assay: Growth inhibition of human A498 cells incubated for 48 hrs by sulforhodamine B assay; conditions: A498, 48 h; procedure, shortened: as §1
ACHN = assay: Growth inhibition of human ACHN cells incubated for 48 hrs by sulforhodamine B assay; conditions: for CC50: read-out: LC50 (the source's name); procedure, shortened: as §1
CAKI-1 = assay: Growth inhibition of human Caki1 cells incubated for 48 hrs by sulforhodamine B assay; conditions: CAKI-1, 48 h; for CC50: read-out: LC50 (the source's name); procedure, shortened: as §1
SN12C = assay: Growth inhibition of human SN12C cells incubated for 48 hrs by sulforhodamine B assay; conditions: for CC50: read-out: LC50 (the source's name); procedure, shortened: as §2
UO-31 = assay: Growth inhibition of human UO31 cells incubated for 48 hrs by sulforhodamine B assay; conditions: UO-31, 48 h; procedure, shortened: as §2
DU-145 = assay: Growth inhibition of human DU145 cells incubated for 48 hrs by sulforhodamine B assay; conditions: DU-145, 48 h; for CC50: read-out: LC50 (the source's name); procedure, shortened: as §1
MDA-MB-231 = assay: Growth inhibition of human MDA-MB-231 cells incubated for 48 hrs by sulforhodamine B assay; conditions: MDA-MB-231, 48 h; procedure, shortened: as §1
HOP-92 = assay: Anticancer activity against human HOP92 cells assessed as cell growth at 10 uM after 48 hrs by sulforhodamine B assay relative to control; conditions: HOP-92, 48 h, read-out: Activity
Procedure, shortened: (§3)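 Single-dose NCI-60 panel screen: compound added at 10 µM and the culture incubated 48 h. The end point was read by protein staining with sulforhodamine B. The value is percent growth of treated cells relative to untreated control cells, reported as a mean graph across the panel.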

SF-539 = assay: Anticancer activity against human SF539 cells assessed as cell growth at 10 uM after 48 hrs by sulforhodamine B assay relative to control; conditions: SF-539, 48 h, read-out: Activity; procedure, shortened: as §3
SNB-19 = assay: Anticancer activity against human SNB19 cells assessed as cell growth at 10 uM after 48 hrs by sulforhodamine B assay relative to control; conditions: SNB-19, 48 h, read-out: Activity; procedure, shortened: as §3
[1] = read-out: LC50 (the source's name)

## C=C1CC[C@@H]2[C@](C)(COC(C)=O)[C@H](OC(C)=O)CC[C@@]2(C)[C@H]1CC(Nc1ccc(S(=O)(=O)Nc2nccs2)cc1)C1=CCOC1=O (stereo not given in full)
CCRF-CEM
  GI50: 2.28 µM
  TGI: 6.76 µM
  CC50: > 100 µM
MOLT-4
  GI50: 3.68 µM
  TGI: 73.2 µM
  CC50: > 100 µM
RPMI-8226
  GI50: 2.49 µM
  TGI: 7.62 µM
  CC50: > 100 µM
SR
  GI50: 1.33 µM
  TGI: > 100 µM
  CC50: > 100 µM
HOP-62
  GI50: 13.8 µM
  TGI: 27.5 µM
  CC50: 54.7 µM
NCI-H226
  GI50: 2.36 µM
  TGI: 5.37 µM
NCI-H226; [1]
  CC50: > 100 µM
NCI-H23
  GI50: 10 µM
  TGI: 24.8 µM
  CC50: 61.6 µM
NCI-H460
  GI50: 10.7 µM
  TGI: 25.3 µM
  CC50: 59.9 µM
HT-29
  GI50: 2.17 µM
  TGI: 4.7 µM
HT-29; [1]
  CC50: 15.8 µM
SW-620
  GI50: 1.85 µM
  TGI: 3.98 µM
  CC50: 8.55 µM
SF-268
  GI50: 11.3 µM
  TGI: 25.9 µM
  CC50: 59.1 µM
SNB-75
  GI50: 2.83 µM
  TGI: 15.6 µM
  CC50: 39.5 µM
U-251
  GI50: 1.86 µM
  TGI: 3.5 µM
  CC50: 6.57 µM
LOX IMVI
  GI50: 1.59 µM
  TGI: 3.31 µM
  CC50: 6.92 µM
UACC-257
  GI50: 2.55 µM
  TGI: 5.61 µM
  CC50: 17.2 µM
UACC-62
  GI50: 1.76 µM
  TGI: 4.42 µM
  CC50: 13.5 µM
IGROV-1
  GI50: 4.54 µM
  TGI: 17.1 µM
  CC50: 47.5 µM
OVCAR-4
  GI50: 4.53 µM
  LC50: 43.9 µM
  TGI: 17.7 µM
OVCAR-5
  GI50: 4.82 µM
  LC50 (concentration causing net 50% loss of initial cells): 46.9 µM
  TGI: 17.6 µM
A498
  GI50: 18.2 µM
  LC50 (concentration giving net 50% loss of initial cells): 58.5 µM
  TGI: 32.6 µM
ACHN
  GI50: 5.99 µM
  TGI: 18.9 µM
  CC50: 45 µM
CAKI-1
  GI50: 3.8 µM
  TGI: 14.2 µM
  CC50: 37.7 µM
SN12C
  GI50: 1.87 µM
  TGI: 4.39 µM
  CC50: 14.3 µM
UO-31
  GI50: 4.07 µM
  LC50 (concentration giving net 50% loss of initial cells): 41.8 µM
  TGI: 16.1 µM
DU-145
  GI50: 4.47 µM
  TGI: 15.8 µM
  CC50: 39.8 µM
MDA-MB-231
  GI50: 3.3 µM
  LC50 (concentration giving net 50% loss of initial cells): 37.6 µM
  TGI: 8.25 µM
HOP-92
  growth at 10 µM: 54%
SF-539
  growth at 10 µM: -67.1%
SNB-19
  growth at 10 µM: 49.1%

## C=C1CC[C@@H]2[C@](C)(COC(C)=O)[C@H](OC(C)=O)CC[C@@]2(C)[C@H]1CC(Nc1ccc(S(=O)(=O)Nc2ncccn2)cc1)C1=CCOC1=O (stereo not given in full)
CCRF-CEM
  GI50: 0.73 µM
  TGI: 3.41 µM
  CC50: > 100 µM
MOLT-4
  GI50: 2.27 µM
  TGI: 8.37 µM
  CC50: > 100 µM
RPMI-8226
  GI50: 0.54 µM
  TGI: 3.12 µM
  CC50: > 100 µM
SR
  GI50: 0.31 µM
  TGI: 17.2 µM
  CC50: > 100 µM
HOP-62
  GI50: 3.02 µM
  TGI: 6.44 µM
  CC50: 21.5 µM
NCI-H226
  GI50: 1.63 µM
  TGI: 3.57 µM
NCI-H23
  GI50: 2.11 µM
  TGI: 5.38 µM
  CC50: 26.7 µM
NCI-H460
  GI50: 1.98 µM
  TGI: 4.06 µM
  CC50: 8.32 µM
HT-29
  GI50: 1.03 µM
  TGI: 2.79 µM
SW-620
  GI50: 0.86 µM
  TGI: 2.25 µM
  CC50: 5.36 µM
SF-268
  GI50: 1.93 µM
  TGI: 4.16 µM
  CC50: 8.97 µM
SNB-75
  GI50: 1.27 µM
  TGI: 3.23 µM
  CC50: 8.2 µM
U-251
  GI50: 1.74 µM
  TGI: 3.28 µM
  CC50: 6.17 µM
LOX IMVI
  GI50: 0.89 µM
  TGI: 2.21 µM
  CC50: 5.06 µM
UACC-257
  GI50: 2.34 µM
  TGI: 6.07 µM
  CC50: 21.9 µM
UACC-62
  GI50: 1.11 µM
  TGI: 2.56 µM
  CC50: 5.91 µM
IGROV-1
  GI50: 2.04 µM
  TGI: 4.41 µM
  CC50: 9.53 µM
OVCAR-4
  GI50: 1.85 µM
  LC50: 19.3 µM
  TGI: 5.26 µM
OVCAR-5
  GI50: 1.98 µM
  LC50 (concentration causing net 50% loss of initial cells): 7.47 µM
  TGI: 3.85 µM
A498
  GI50: 12.3 µM
  LC50 (concentration giving net 50% loss of initial cells): 49.9 µM
  TGI: 24.7 µM
ACHN
  GI50: 1.72 µM
  TGI: 3.27 µM
  CC50: 6.2 µM
CAKI-1
  GI50: 1.74 µM
  TGI: 4.04 µM
  CC50: 9.39 µM
SN12C
  GI50: 0.43 µM
  TGI: 1.96 µM
  CC50: 5.82 µM
UO-31
  GI50: 1.51 µM
  LC50 (concentration giving net 50% loss of initial cells): 5.85 µM
  TGI: 2.97 µM
DU-145
  GI50: 1.62 µM
  TGI: 3.07 µM
  CC50: 5.83 µM
MDA-MB-231
  GI50: 1.95 µM
  LC50 (concentration giving net 50% loss of initial cells): 7.91 µM
  TGI: 3.93 µM
HOP-92
  growth at 10 µM: 56.3%
SF-539
  growth at 10 µM: -69%
SNB-19
  growth at 10 µM: 36.7%
